Laboratory results taken from ChEMBL document CHEMBL1157893, “The discovery and structure-activity relationships of pyrano[3,4-b]indole based inhibitors of hepatitis C virus NS5B polymerase” (Bioorg Med Chem Lett, 2010).

Key:
[1] = Inhibition of HCV BK NS5B polymerase; parameters: species or system Hepatitis C virus (isolate BK)
Hepatitis C virus [2] = test: Inhibition of HCV 1b BB7 NS5B Cdelta21 polymerase expressed in Escherichia coli after 120 mins; type: functional, Hepatitis C virus subtype 1b; conditions: BB7, 2 h
Summary of the method: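 RdRp assay with 24 nM NS5BdCT21-His in 20 mM HEPES pH 7.5, 5 mM MgCl₂, 1 mM DTT, 0.05 mg/ml BSA and NTPs. Enzyme preincubated with compound (3 nM–30) 15 min at room temperature, then reacted 120 min at room temperature. Radiolabeled RNA collected on filters and counted by scintillation. IC50 from sigmoidal variable-slope dose–response fit, relative to no-compound controls.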

Hepatitis C virus [3] = test: Antiviral activity against HCV 1b BB7 infected in human HuH7 cells after 3 days by ELISA; type: functional, organism-based, Hepacivirus hominis; conditions: genotype 1b BB7, Huh-7, 72 h
Summary of the method: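 HCV replicon cells; viral replication measured by ELISA against NS5A.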

Hepatitis C virus [4] = test: Antiviral activity against HCV 1b BB7 infected in human HuH7 cells assessed as total viral RNA level after 3 days by RT-PCR analysis; type: functional, Hepacivirus hominis, genotype 1b BB7, Huh-7
Hepatitis C virus [5] = test: Antiviral activity against HCV 1b BB7 infected in human HuH7 cells assessed as GAPDH RNA level after 3 days by RT-PCR analysis; type: functional, Hepacivirus hominis, genotype 1b BB7, Huh-7
[6] = Apparent permeability from apical to basolateral side of human Caco-2 cells; type: ADME, cell-based
[7] = Apparent permeability from basolateral to apical side of human Caco-2 cells; type: ADME, cell-based
[8] = Ratio of apparent permeability from basolateral to apical side over apical to basolateral side in human Caco-2 cells
[9] = Cytotoxicity against human HuH7 cells assessed as BrdU incorporation in to cellular DNA by counter assay; type: cell-based, Huh-7
Summary of the method: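 General cytotoxicity counter assay run alongside the replicon assay, read out as BrdU incorporation into cellular DNA.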

Compound | IC50 [1] | IC50 (Hepatitis C virus [2]) | EC50 (Hepatitis C virus [3]) | CC50 [9] | also measured
O=C(O)CC1(CC2CC2)OCCc2c1[nH]c1c(Cl)ccc(Cl)c21 (stereo unspecified) | 1.9 µM |  |  |  | 
CC/C=C/C1(CC(=O)O)OCCc2c1[nH]c1c(Cl)ccc(Cl)c21 (stereo unspecified) | 1.7 µM |  |  |  | 
CC(C)C1(CC(=O)O)OCCc2c1[nH]c1c(Cl)ccc(Cl)c21 (stereo unspecified) | 7 µM |  |  |  | 
O=C(O)CC1(C2CC2)OCCc2c1[nH]c1c(Cl)ccc(Cl)c21 (stereo unspecified) | 7.3 µM |  |  |  | 
CCC(C)C1(CC(=O)O)OCCc2c1[nH]c1c(Cl)ccc(Cl)c21 (stereo unspecified) | 0.15 µM |  |  |  | 
CC[C@H](C)[C@]1(CC(=O)O)OCCc2c1[nH]c1c(C)ccc(C#N)c21 | 0.13 µM | 0.26 µM | 2.2 µM |  | Activity (Hepatitis C virus [4]): 2.1 µM; Activity (Hepatitis C virus [5]): >10 µM
O=C(O)CC1(C2CCCC2)OCCc2c1[nH]c1c(Cl)ccc(Cl)c21 (stereo unspecified) | 3.3 µM |  |  |  | 
O=C(O)CC1(C2CCCCC2)OCCc2c1[nH]c1c(Cl)ccc(Cl)c21 (stereo unspecified) | > 30 µM |  |  |  | 
CCC1(CC(=O)O)OCCc2c1[nH]c1c(Cl)ccc(Cl)c21 (stereo unspecified) | 6.3 µM |  |  |  | 
CC(C#N)C1(CC(=O)O)OCCc2c1[nH]c1c(Cl)ccc(Cl)c21 (stereo unspecified) | 0.3 µM |  |  |  | 
CC[C@H](C)[C@]1(CC(=O)O)OCCc2c1[nH]c1c(C)c(OCCn3cccn3)cc(C#N)c21 | 0.009 µM | 0.002 µM | 0.12 µM |  | Activity (Hepatitis C virus [4]): 0.02 µM; Activity (Hepatitis C virus [5]): >20 µM
CCC[C@]1(CC(=O)O)OCCc2c1[nH]c1c(C)c(OCCn3cccn3)cc(C#N)c21 | 0.012 µM | 0.005 µM | 0.88 µM |  | Activity (Hepatitis C virus [4]): 0.14 µM; Activity (Hepatitis C virus [5]): >90 µM
CCC[C@]1(C(=O)O)OCCc2c1[nH]c1c(C)ccc(C#N)c21 | 0.7 µM |  |  |  | Activity (Hepatitis C virus [4]): 12 µM; Activity (Hepatitis C virus [5]): >30 µM; Papp A→B [6]: 3.2 ×10⁻⁶ cm/s; Papp B→A [7]: 24.2 ×10⁻⁶ cm/s; efflux ratio [8]: 7.5
O=C(O)CC1(CCC(F)(F)F)OCCc2c1[nH]c1c(Cl)ccc(Cl)c21 (stereo unspecified) | 0.4 µM |  |  |  | 
CCOCC1(CC(=O)O)OCCc2c1[nH]c1c(Cl)ccc(Cl)c21 (stereo unspecified) | 26 µM |  |  |  | 
Cc1ccc(C#N)c2c3c([nH]c12)[C@](CC(=O)O)(C1CCC1)OCC3 | 0.4 µM | 1.1 µM | 29.7 µM |  | 
CCCCC1(CC(=O)O)OCCc2c1[nH]c1c(Cl)ccc(Cl)c21 (stereo unspecified) | 0.76 µM |  |  |  | 
O=C(O)CC1(C2CCC2)OCCc2c1[nH]c1c(Cl)ccc(Cl)c21 (stereo unspecified) | 0.35 µM |  |  |  | 
O=C(O)CC1(CC2CCCC2)OCCc2c1[nH]c1c(Cl)ccc(Cl)c21 (stereo unspecified) | 9.4 µM |  |  |  | 
COCC1(CC(=O)O)OCCc2c1[nH]c1c(Cl)ccc(Cl)c21 (stereo unspecified) | > 30 µM |  |  |  | 
COCCC1(CC(=O)O)OCCc2c1[nH]c1c(Cl)ccc(Cl)c21 (stereo unspecified) | > 24 µM |  |  |  | 
CSCC1(CC(=O)O)OCCc2c1[nH]c1c(Cl)ccc(Cl)c21 (stereo unspecified) | 7 µM |  |  |  | 
CC1(CC(=O)O)OCCc2c1[nH]c1c(Cl)ccc(Cl)c21 (stereo unspecified) | 27 µM |  |  |  | 

Compound | IC50 [1] | IC50 (Hepatitis C virus [2]) | EC50 (Hepatitis C virus [3]) | CC50 [9] | also measured
CCCC1(CC(=O)O)OCCc2c1[nH]c1c(Cl)ccc(Cl)c21 (stereo unspecified) | 0.37 µM |  |  |  | 
CCC[C@]1(CC(=O)O)OCCc2c1[nH]c1c(C)ccc(C#N)c21 | 0.3 µM | 0.4 µM | 13.1 µM | > 100 µM | Activity (Hepatitis C virus [4]): 4.8 µM; Activity (Hepatitis C virus [5]): >160 µM; Papp A→B [6]: 24 ×10⁻⁶ cm/s; Papp B→A [7]: 2.2 ×10⁻⁶ cm/s; efflux ratio [8]: 0.09
CCC(C)C1(CC(=O)O)OCCc2c1[nH]c1c(C)ccc(C#N)c21 (racemic) | 3.2 µM | 4.9 µM |  |  | 
CCC[C@]1([C@H](NC(=O)OCc2ccccc2)C(=O)O)OCCc2c1[nH]c1c(C)ccc(C#N)c21 (racemic) |  | 0.72 µM | 35 µM | 45 µM | 
CCC[C@]1([C@H](NC(C)=O)C(=O)O)OCCc2c1[nH]c1c(C)ccc(C#N)c21 (racemic) |  | 1.7 µM | > 100 µM | > 100 µM | 
CCCCC(=O)N[C@H](C(=O)O)[C@@]1(CCC)OCCc2c1[nH]c1c(C)ccc(C#N)c21 (racemic) |  | 5 µM | > 100 µM | > 100 µM | 
CCC[C@]1([C@H](NC(=O)c2ccccc2)C(=O)O)OCCc2c1[nH]c1c(C)ccc(C#N)c21 (racemic) |  | 4.5 µM | > 100 µM | > 100 µM | 
CCC[C@]1([C@H](NS(C)(=O)=O)C(=O)O)OCCc2c1[nH]c1c(C)ccc(C#N)c21 (racemic) |  | 6 µM | > 100 µM | > 100 µM | 
CCCCS(=O)(=O)N[C@H](C(=O)O)[C@@]1(CCC)OCCc2c1[nH]c1c(C)ccc(C#N)c21 (racemic) |  | 3.6 µM | > 100 µM | > 100 µM | 
CCCCS(=O)(=O)N[C@@H](C(=O)O)[C@@]1(CCC)OCCc2c1[nH]c1c(C)ccc(C#N)c21 (racemic) |  | 22 µM | > 100 µM | > 100 µM | 
CCC[C@]1([C@@H](NS(=O)(=O)c2ccccc2)C(=O)O)OCCc2c1[nH]c1c(C)ccc(C#N)c21 (racemic) |  | 16 µM | > 100 µM | > 100 µM | 
CCC[C@]1([C@H](NC(=O)OC)C(=O)O)OCCc2c1[nH]c1c(C)ccc(C#N)c21 (racemic) |  | 5.6 µM | > 100 µM | > 100 µM | 
CCC[C@]1([C@H](NC(=O)OCC)C(=O)O)OCCc2c1[nH]c1c(C)ccc(C#N)c21 (racemic) |  | 7.2 µM | > 100 µM | > 100 µM | 
CCC[C@]1([C@H](NS(=O)(=O)c2ccccc2)C(=O)O)OCCc2c1[nH]c1c(C)ccc(C#N)c21 (racemic) |  | 4 µM | > 100 µM | > 100 µM | 
CCC[C@]1([C@@H](NC(C)=O)C(=O)O)OCCc2c1[nH]c1c(C)ccc(C#N)c21 (racemic) |  | 17 µM | > 100 µM | > 100 µM | 
CCCCC(=O)N[C@@H](C(=O)O)[C@@]1(CCC)OCCc2c1[nH]c1c(C)ccc(C#N)c21 (racemic) |  | > 30 µM | > 100 µM | > 100 µM | 
CCC[C@]1([C@@H](NC(=O)c2ccccc2)C(=O)O)OCCc2c1[nH]c1c(C)ccc(C#N)c21 (racemic) |  | > 30 µM | > 100 µM | > 100 µM | 
CCC[C@]1([C@@H](NS(C)(=O)=O)C(=O)O)OCCc2c1[nH]c1c(C)ccc(C#N)c21 (racemic) |  | 13 µM | > 100 µM | > 100 µM | 
C=CCOC(=O)N[C@H](C(=O)O)[C@@]1(CCC)OCCc2c1[nH]c1c(C)ccc(C#N)c21 (racemic) |  | 5.9 µM | > 100 µM | > 100 µM | 
CCC[C@]1([C@H](NC(=O)OC(C)C)C(=O)O)OCCc2c1[nH]c1c(C)ccc(C#N)c21 (racemic) |  | 11 µM | > 100 µM | > 100 µM | 
CCC[C@]1([C@H](NC(=O)OCC(C)C)C(=O)O)OCCc2c1[nH]c1c(C)ccc(C#N)c21 (racemic) |  | 9.5 µM | > 100 µM | > 100 µM | 
CCC[C@]1([C@H](NC(=O)OC(C)(C)C)C(=O)O)OCCc2c1[nH]c1c(C)ccc(C#N)c21 (racemic) |  | 18 µM | > 100 µM | > 100 µM | 
